Only a selection was taken, and hits are over-represented in it overall.
DTT redox prof: compounds producing H2O2 with reducing agent – biochemical, NIH compound library profiling, artefact control for MLSCN library redox annotation, primary screen | DTT-dependent redox cycling H2O2, phenol red/HRP absorbance; 100% = 100 µM peroxide control, 0% = buffer | activation, % at 10 µM | hit rate 0.03% among 200,000;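 active = activation of at least 50% relative to the plate's high and low controls in the primary single-dose screen; inactive = activation below 50%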;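 also: compound incubated with DTT at 0.8 mM final as the reducing agent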
MPTP block: inhibitors of mitochondrial permeability transition pore; inhibition, % at 10 µM; isolated mouse mitochondria, Ca2+ swelling absorbance, 30 min; hit rate 1.4% among 360,000; AID 602449;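 active = inhibition of 50% or more, scaled per plate between neutral and stimulator controls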;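 also: 0% = DMSO wells given calcium and 100% = 1 mM EGTA wells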
T cruzi repl: T. cruzi replication inhibition; T. cruzi beta-gal in NIH3T3, luminescence, 90 h; inhibition, % (test concentration not listed); hit rate 1.4% among 300,000;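 active = mean inhibition across valid replicates above about 55%, limit read from the data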;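 also: signal also drops with host cell toxicity which is not excluded here; 0% = plate median of DMSO wells and 100% = zero luminescence signal; higher percent means less beta-gal luminescence so fewer parasites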
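System: NIH/3T3 fibroblasts plus reporter T. cruzi. Medium: DMEM plus 2% FBS. Probe or stimulus: 5000 reporter trypomastigotes per well. Compound: single 50 nL compound addition per well in DMSO. Incubation: co-culture of at least 90 h after 3 h attachment. Detection: GalScreen β-gal luminescence, detergent lysis, 60 min. Evaluation: parasite load inhibition, %.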
Hep lipid drop: modulators of hepatic lipid droplet formation; inhibition, % at 6.5 µM; hit rate 0.4% among 240,000; AML12 mouse hepatocytes, oleate lipid droplets, BODIPY imaging;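 active = lipid droplet intensity inhibited by at least 50%, with more than 500 cells counted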
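Assay system: AML12 mouse liver cells | Compound dosing: One dose, 6.5 µM compound | Read-out basis: Droplet intensity reduction, % inhibition | Measured by: Fluorescence imaging, 20x objective, two fields per well | Schedule: Overnight treatment with compound plus oleate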
Lmaj promast: reduces viability of Leishmania major promastigotes; resazurin fluorescence viability; inhibition, % at 10 µM; hit rate 9% among 200,000; in the data active = inhibition above about 50%;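 also: promastigotes grown with compound for 44 hours at 28 °C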
Starred values were filed as active, the others as inactive; ? = inconclusive; . = no result given.

SMILES	DTT redox prof	MPTP block	T cruzi repl	Hep lipid drop	Lmaj promast
COc1cc(/C=C2/CC(C)OC2=O)c([N+](=O)[O-])cc1OC (stereo unspecified)	.	1	-3	-2	.
Cc1ccc2sc(N(CCN(C)C)C(=O)c3ccc(S(=O)(=O)N4CC(C)OC(C)C4)cc3)nc2c1C (stereo unspecified)	.	0	31	-4	.
CC(=O)Nc1ccc(C(=O)CSc2nnnn2C2CCCC2)cc1	0	-2	-8	-5	-9
Cc1cc(Br)ccc1OCCN1CCCC1	.	0	73*	-10	.
O=C(NC1CCCCC1)C(c1cccnc1)N(CCc1ccccc1)C(=O)Cc1cccs1 (stereo unspecified)	0	2	50	15	95*
CCOc1ccc(-n2c(-c3ccc(Cl)cc3)c[n+]3c2SCC3)cc1	-1	0	62*	-8	100*
Cc1c(-c2ccccc2)oc2c(C(=O)N3CCN(c4ccccc4F)CC3)cccc2c1=O	0	0	17	0	0
C=CCc1ccc(OCCN2CCc3ccccc3C2)c(OC)c1	-1	1	-14	0	83*
Cc1c(NS(=O)(=O)c2ccc(N3CCN(C)CC3)c([N+](=O)[O-])c2)c(=O)n(-c2ccccc2)n1C	0	-1	-8	0	-2
CCCNC(=O)c1cc(C2CCCCN2S(=O)(=O)Cc2cccc(C(F)(F)F)c2)on1 (stereo unspecified)	.	1	.	.	.
COc1ccc(OC)c(S(=O)(=O)N2CCC(C(=O)Nc3cccc(C(F)(F)F)c3)CC2)c1	0	1	.	-32	91*
COc1cccc(CC2(CO)CCCN(Cc3ccc(CN4CCCCC4)s3)C2)c1 (stereo unspecified)	-1	3	71*	-3	77*
Cc1sc2cc3c(c(C(=O)c4ccccc4)[n+]2c1C)-c1cccc2cccc-3c12	4	.	74*	-47	100*
COc1ccc(/C(C)=N/Nc2ccc(C(=O)O)cc2)c(OC)c1	0	0	-2	14	53*
CCN(CC(=O)Nc1ccc([N+](=O)[O-])cc1OC)c1ccccc1	-8	4	12	.	1
Cc1cc(C)c(C)c(S(=O)(=O)NC2CCN(Cc3ccccc3)CC2)c1C	-1	-1	26	-17	59*
O=C(NNc1nc(-c2ccccc2)c2cc(Br)ccc2n1)c1ccc(S(=O)(=O)N2CCCCC2)cc1	0	7	5	1	2
CCN(CC)c1ccc2c(c1)OC(N)=C(C#N)C2c1cccnc1 (stereo unspecified)	-1	0	11	.	81*
COc1cc(CNc2nnnn2C)cc(OC)c1OC	.	0	-11	4	.
O=c1c(-c2ccc(Br)cc2)coc2c(CN3CCOCC3)c(O)ccc12	3	1	-2	8	100*
N#Cc1c(N)nc2c(c1-c1ccc(F)cc1)c(=O)nc1sccn12	0	-4	-6	16	-3
COc1cccc(Nc2nc(C)cc(C)c2C(N)=O)c1	.	0	-4	-2	.
CCc1nc(C)cn1S(=O)(=O)c1cc(Cl)c(OC)cc1Cl	-3	0	5	.	43
Cc1ccc(NC(=S)N2CCCC(c3nc4ccc(C)cc4[nH]3)C2)c(C)c1 (stereo unspecified)	1	5	15	.	62*
CCN(CC)CCNCc1cc(Cl)ccc1OCc1ccccc1F	0	2	-11	-12	99*
SMILES	DTT redox prof	MPTP block	T cruzi repl	Hep lipid drop	Lmaj promast
COc1ccccc1NS(=O)(=O)c1cc(NC(=O)c2[nH]c(C)c(C(C)=O)c2C)ccc1N1CCOCC1	.	20	22	-15	.
CC(C)(C)OC(=O)N[C@@H](Cc1ccccc1)C(=O)N1CCC(C(=O)N[C@@H](Cc2c[nH]c3ccccc23)C(=O)O)CC1	.	1	2	5	.
CC1CC(C)CN(C(=O)COC(=O)c2ccc(Cl)nc2)C1 (stereo unspecified)	.	2	.	.	.
CCSc1nnc(N2C(=O)c3ccc(C(=O)c4ccc(C(=O)O)cc4)cc3C2=O)s1	.	-1	-2	2	.
Clc1ccc(OCCN2CCCCC2)c(Cl)c1	0	0	23	-2	99*
Cn1c(SCC(=O)N2CCc3ccccc3C2)nnc1-c1cccs1	-2	-1	8	-14	78*
CC(C)c1ccc(NC(=O)c2ccccc2NC(=O)C2CCCCC2C(=O)O)cc1 (stereo unspecified)	.	0	-3	21	.
S=C(Nc1ccccc1Cl)N(CCCN1CCOCC1)Cc1ccco1	0	0	-7	-11	85*
COc1ccc(NC(=O)CCCn2c(=O)oc3ccccc32)cc1Cl	0	5	-8	19	58*
CCCCNc1nnc(SCC(=O)c2c[nH]c3ccccc23)s1	.	2	10	-4	67*
Cc1nc2cc(-c3ccc(Cl)cc3)nn2c(NCCN(C)C)c1C	0	-3	?	0	100*
Cc1ccc(CN2CCC(C(=O)NCCC(C)C)CC2)o1	-3	6	-12	.	60*
O=C(NC(=S)NCCC1=CCCCC1)c1cncc(Br)c1	0	3	3	-3	-3
OCCC1CN(C2CCC2)CCN1Cc1ccc(F)c(F)c1 (stereo unspecified)	.	2	-12	-5	.
CCCCC(=O)Nc1ccc(C(=O)NNC(=S)NC(=O)c2cccs2)cc1	0	-1	-17	-6	62*
COCCCn1c(=O)c2sccc2n2c(CCCC(=O)NCc3ccc(OC)cc3)nnc12	.	0	-12	1	.
CN(C)c1ccnc(N(Cc2ccccc2)Cc2ccccc2)c1C#N	1	1	14	-2	98*
COc1ccc(S(=O)(=O)NC(=O)C2(C)CCN2C(=O)c2cccc(F)c2)cc1 (stereo unspecified)	.	0	.	.	.
N#Cc1c(N)sc2c1CCN(CCc1ccccc1)C2	0	-1	4	2	-2
CCOc1ccc(CCNC(=O)c2nnc(CS(=O)(=O)c3ccccc3)o2)cc1OCC	.	0	-2	2	.
COc1cc(CN2CCN(c3ccc(C)cc3)CC2)cc([N+](=O)[O-])c1O	-4	.	11	.	86*
COc1ccc(/C(C)=N/NC(=O)c2cccc(S(=O)(=O)N3CCCC3)c2)c(O)c1	.	-1	61*	.	.
COc1ccc(-c2cc(C(=O)N3CCN(C(c4ccccc4)c4ccccc4)CC3)no2)cc1OC	2	-3	22	.	94*

From PubChem BioAssay
